One data set relates to MCF-10A. Kind of data set: Antiproliferative activity against human MCF10A cells after 24 hrs by MTT assay. The data set is classed as cell-based. A digest of the protocol:
(§1)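 Cells were seeded at 3000 per well and incubated 24 h at 37 °C. Compounds were added in triplicate with 10% FBS: 0.1-10 or 0.1-20 µM for cancer lines, 3.125-400 µM for MCF-10A. Viability was read by MTT absorbance at 595 nm, with IC50 fitted from the curves. DMSO stocks were 20 mM.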

The nature of data set [1]: Antiproliferative activity against human UW288-1 cells after 24 hrs by MTT assay. The data set is classed as functional, cell-based. Particulars: UW288-1, 24 h. A digest of the protocol:
as §1
A general note: Formazan colour is commonly taken as a measure of viable cells.

The subject of the next data set is U2OS. Kind of data set: Antiproliferative activity against human U2OS cells after 24 hrs by MTT assay. The format is functional, cell-based. An outline of the steps: as §1
Data set [2] concerns the target T1, Signal transducer and activator of transcription 5B (Homo sapiens) (UniProt P51692).
T1 sequence (whole entry): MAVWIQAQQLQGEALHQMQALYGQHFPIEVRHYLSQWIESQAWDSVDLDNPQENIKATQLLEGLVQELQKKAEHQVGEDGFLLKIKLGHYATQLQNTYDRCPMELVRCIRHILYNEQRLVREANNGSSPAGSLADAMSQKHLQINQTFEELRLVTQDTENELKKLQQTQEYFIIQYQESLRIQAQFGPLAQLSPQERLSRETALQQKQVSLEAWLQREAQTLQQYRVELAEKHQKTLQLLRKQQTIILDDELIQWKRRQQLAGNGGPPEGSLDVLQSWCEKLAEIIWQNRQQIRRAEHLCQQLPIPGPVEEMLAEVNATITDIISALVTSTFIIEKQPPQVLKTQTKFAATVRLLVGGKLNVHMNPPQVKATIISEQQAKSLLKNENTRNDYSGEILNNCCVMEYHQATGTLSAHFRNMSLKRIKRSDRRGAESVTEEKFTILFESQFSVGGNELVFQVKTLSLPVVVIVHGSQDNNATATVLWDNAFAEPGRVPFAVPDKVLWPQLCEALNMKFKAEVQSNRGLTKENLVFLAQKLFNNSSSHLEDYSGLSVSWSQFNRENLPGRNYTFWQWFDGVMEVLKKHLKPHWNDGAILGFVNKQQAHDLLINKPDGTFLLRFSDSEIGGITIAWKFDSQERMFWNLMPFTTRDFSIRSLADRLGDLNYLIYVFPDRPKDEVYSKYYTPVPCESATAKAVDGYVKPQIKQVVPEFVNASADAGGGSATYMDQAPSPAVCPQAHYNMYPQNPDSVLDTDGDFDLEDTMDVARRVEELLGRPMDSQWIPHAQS
Kind of data set: Binding affinity to STAT5B (unknown origin) after 30 mins by fluorescence polarization assay. An outline of the steps:
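A competitive fluorescence polarization assay measured displacement of fluorescent phosphopeptide from the SH2 domain of purchased STAT1 or STAT5 protein, using the corresponding peptides.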
Background: Fluorescence polarisation rises when a labelled molecule tumbles more slowly, as on binding a larger partner.

Data set [3] concerns the target Epidermal growth factor receptor (Homo sapiens) (UniProt P00533). The experiment in a line: Inhibition of EGFR in human UW426 cells assessed as reduction in p-Akt level at 1 to 2.5 uM after 24 hrs by immunoblot analysis. The format is cell-based. An outline of the steps: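 UW426 cells at 60–80% confluence were treated 24 h at 1-2.5 µM with 10% FBS, against a DMSO control, then immunoblotted.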
On the technique in general: In western blotting, separated proteins are transferred to a membrane and probed.

Data set [4] has as its system Mus musculus. Kind of data set: Acute toxicity in ICR mouse assessed as mortality at 200 to 1000 mg/kg, ip measured up to 2 weeks post-treatment. The data set is classed as organism-based. As to conditions: in vivo, 336 h. An outline of the steps:
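ICR mice of both sexes, 7 weeks old, randomized into groups of 10. Each received a single intraperitoneal dose at 200, 400, 600, 800 or 1000 mg/kg.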

Data set [5] has as its system Mus musculus. Kind of data set: Toxicity in BALB/c nude mouse xenografted with human MDA-MB-231 cells assessed as reduction in body weight at 2.5 to 10 mg/kg, po qd administered for 32 days. The data set is classed as organism-based. Particulars: in vivo, 768 h. A digest of the protocol:
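MDA-MB-231 cells (5 x 10^6) were implanted s.c. in the flank of 6-week-old female athymic BALB/c nude mice. Oral dosing started at a tumor volume of about 100 mm3, with 8 mice per group and a saline vehicle control. […] Body weight was tracked over the 32-day treatment.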

For data set [6], the system named is Mus musculus. Kind of data set: In vivo inhibition of STAT3 in po dosed BALB/c nude mouse xenografted with human MDA-MB-231 assessed as reduction in p-STAT3 level administered as qd for 32 days by DAB-staining based IHC analysis. The data set is classed as functional, organism-based. An outline of the steps: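 Fixed sections of MDA-MB-231 xenograft tumors from orally dosed nude mice were immunostained for p-STAT3, with positive cells visualized by DAB.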

Data set [7] in a line: Terminal half life in Sprague-Dawley rat plasma at 1 mg/kg, iv measured after 24 hrs by UPLC analysis. As to conditions: read-out: beta t1/2 (converted). The format is ADME, organism-based. An outline of the steps:
(§2)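 Rats dosed i.v. or p.o. Plasma concentrations followed from 2 min to 24 h after dosing. The bioanalytical method was validated to FDA guidelines for selectivity, linearity, LLOQ, accuracy, precision, recovery, matrix effect and stability.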

Data set [8] can be described thus: Apparent volume of distribution in Sprague-Dawley rat plasma at 1 mg/kg, iv measured after 24 hrs by UPLC analysis. The data set is classed as ADME, organism-based. As to conditions: read-out: Vz. An outline of the steps: (§3)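 Rat plasma sampled from 2 min to 24 h after a single i.v. (1 mg/kg) or p.o. (10 mg/kg) dose. Parameters were derived from the concentration-time profiles. The bioanalytical method was validated to FDA guidelines for selectivity, linearity, LLOQ, accuracy, precision, recovery, matrix effect and stability.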

Data set [9] is described as follows: Clearance in Sprague-Dawley rat plasma at 1 mg/kg, iv measured after 24 hrs by UPLC analysis. The data set is classed as ADME, organism-based. A digest of the protocol:
(§4)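 Parameters were derived from the concentration-time profiles. The bioanalytical method was validated to FDA guidelines for selectivity, linearity, LLOQ, accuracy, precision, recovery, matrix effect and stability.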

The test system of data set [10] is Rattus norvegicus. The experiment in a line: AUMC (0 to t) in Sprague-Dawley rat plasma at 1 mg/kg, iv measured after 24 hrs by UPLC analysis. The format is ADME, organism-based. Particulars: in vivo. A digest of the protocol: as §3
Data set [11] concerns Rattus norvegicus. The experiment in a line: AUMC (0 to infinity) in Sprague-Dawley rat plasma at 1 mg/kg, iv measured after 24 hrs by UPLC analysis. The data set is classed as ADME, organism-based. Particulars: in vivo. A digest of the protocol:
as §3

A short description of data set [12]: Oral bioavailability in Sprague-Dawley rat at 10 mg/kg measured after 24 hrs by UPLC analysis. The data set is classed as ADME, organism-based. Particulars: in vivo.
Data set [13] can be described thus: Tmax in Sprague-Dawley rat plasma at 10 mg/kg, po measured after 24 hrs by UPLC analysis. The data set is classed as ADME, organism-based. An outline of the steps:
as §2

Data set [14] can be described thus: Cmax in Sprague-Dawley rat plasma at 10 mg/kg, po measured after 24 hrs by UPLC analysis. The format is ADME, organism-based. On the set-up: dose 10 mg/kg, route oral. An outline of the steps: as §3
Data set [15] is described as follows: Clearance in Sprague-Dawley rat plasma at 10 mg/kg, po measured after 24 hrs by UPLC analysis. The data set is classed as ADME, organism-based. A digest of the protocol:
as §4

The nature of data set [16]: MRT (0 to infinity) in Sprague-Dawley rat plasma at 10 mg/kg, po measured after 24 hrs by UPLC analysis. The data set is classed as ADME, organism-based. A digest of the protocol:
as §3

The target of data set [17] is Signal transducer and activator of transcription 3 (Homo sapiens, UniProt P40763). As to conditions: 5 uM.
The test system of another data set is CCRF S-180. Kind of data set: Antiproliferative activity against mouse S180 cells after 24 hrs by MTT assay. Particulars: CCRF S-180, 24 h.

The values below come from ChEMBL document CHEMBL4007452, “Discovery of an Orally Selective Inhibitor of Signal Transducer and Activator of Transcription 3 Using Advanced Multiple Ligand Simultaneous Docking” (J Med Chem, 2017).

As a reminder, the pIC50 is the negative decadic logarithm of the IC50, by convention in mol/L. Read a low pIC50 as a large IC50. A word on the clearance: it is the rate of elimination divided by the concentration. A high value points to a high capacity for elimination. In general, bioavailability refers to dose-corrected exposure relative to a reference, in per cent. By Tmax is commonly meant the time from dosing to the highest level. By Cmax is commonly meant the peak of the concentration-time curve. Usually CL/F stands for clearance divided by bioavailability, as obtained after extravascular dosing. For orientation: MRT inf means the average time that molecules of a dose stay in the body.

pIC50: −log10 of the molar value. Active and inactive are the calls of the source. No cut-off for these calls is given here.

Chain of Epidermal growth factor receptor (Homo sapiens) (P00533 whole entry): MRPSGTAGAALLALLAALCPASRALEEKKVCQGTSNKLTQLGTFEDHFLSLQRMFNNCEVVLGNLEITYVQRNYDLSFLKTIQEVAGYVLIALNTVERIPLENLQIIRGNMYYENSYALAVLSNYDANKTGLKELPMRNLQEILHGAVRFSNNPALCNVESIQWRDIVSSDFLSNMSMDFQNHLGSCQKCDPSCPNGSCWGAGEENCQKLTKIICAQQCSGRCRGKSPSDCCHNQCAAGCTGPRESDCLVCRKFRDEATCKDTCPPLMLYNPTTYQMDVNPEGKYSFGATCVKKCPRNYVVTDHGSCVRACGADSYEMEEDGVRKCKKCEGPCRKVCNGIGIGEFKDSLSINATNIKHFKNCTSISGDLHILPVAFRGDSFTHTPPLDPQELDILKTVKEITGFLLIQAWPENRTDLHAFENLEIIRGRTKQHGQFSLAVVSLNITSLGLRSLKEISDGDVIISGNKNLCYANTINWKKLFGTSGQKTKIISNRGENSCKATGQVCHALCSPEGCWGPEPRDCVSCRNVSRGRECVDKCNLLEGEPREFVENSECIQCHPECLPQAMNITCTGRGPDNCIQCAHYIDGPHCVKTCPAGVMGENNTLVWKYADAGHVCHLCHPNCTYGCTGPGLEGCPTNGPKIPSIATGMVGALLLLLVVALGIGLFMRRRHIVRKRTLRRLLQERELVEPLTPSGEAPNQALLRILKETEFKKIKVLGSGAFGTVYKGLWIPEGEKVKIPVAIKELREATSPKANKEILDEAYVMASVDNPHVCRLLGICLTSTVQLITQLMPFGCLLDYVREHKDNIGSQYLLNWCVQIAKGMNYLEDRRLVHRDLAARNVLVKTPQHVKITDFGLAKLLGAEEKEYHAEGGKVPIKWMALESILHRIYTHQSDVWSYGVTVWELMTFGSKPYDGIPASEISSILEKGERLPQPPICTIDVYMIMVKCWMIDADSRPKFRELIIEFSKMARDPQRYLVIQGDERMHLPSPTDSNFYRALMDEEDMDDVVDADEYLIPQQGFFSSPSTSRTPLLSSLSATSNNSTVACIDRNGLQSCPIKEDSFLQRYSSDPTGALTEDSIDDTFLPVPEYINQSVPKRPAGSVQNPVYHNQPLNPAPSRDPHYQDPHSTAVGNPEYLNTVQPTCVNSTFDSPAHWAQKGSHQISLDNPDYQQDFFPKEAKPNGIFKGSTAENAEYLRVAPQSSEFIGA
Chain of Signal transducer and activator of transcription 3 (P40763 whole entry): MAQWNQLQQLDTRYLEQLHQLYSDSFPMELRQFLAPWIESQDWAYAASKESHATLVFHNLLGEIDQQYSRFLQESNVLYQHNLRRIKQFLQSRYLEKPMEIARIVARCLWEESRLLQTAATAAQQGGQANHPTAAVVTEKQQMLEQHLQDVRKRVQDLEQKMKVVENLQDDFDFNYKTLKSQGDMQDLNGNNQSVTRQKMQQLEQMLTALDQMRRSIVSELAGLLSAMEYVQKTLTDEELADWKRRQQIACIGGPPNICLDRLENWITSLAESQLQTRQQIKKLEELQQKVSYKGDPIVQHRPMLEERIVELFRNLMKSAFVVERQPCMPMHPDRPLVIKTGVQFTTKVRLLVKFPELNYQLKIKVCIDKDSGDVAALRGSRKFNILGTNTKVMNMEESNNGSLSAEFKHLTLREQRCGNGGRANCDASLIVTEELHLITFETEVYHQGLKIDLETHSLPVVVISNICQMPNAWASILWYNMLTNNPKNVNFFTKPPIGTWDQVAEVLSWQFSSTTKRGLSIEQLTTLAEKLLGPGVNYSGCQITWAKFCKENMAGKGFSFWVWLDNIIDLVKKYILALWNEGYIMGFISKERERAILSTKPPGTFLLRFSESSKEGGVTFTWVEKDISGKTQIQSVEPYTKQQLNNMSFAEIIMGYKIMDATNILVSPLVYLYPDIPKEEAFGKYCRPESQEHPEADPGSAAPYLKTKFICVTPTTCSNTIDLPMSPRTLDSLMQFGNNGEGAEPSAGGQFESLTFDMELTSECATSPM

`NS(=O)(=O)c1cccc2c1C(=O)C=C(Nc1ccccc1N1CCNCC1)C2=O`: the negative logarithm of the IC50 (pIC50) with MCF-10A was 3.89; in [1], 5.55; in the data set with U2OS it was 5.82; in the data set with CCRF S-180, 6.38. The result in data set [2] was inactive. The inhibition entry in data set [3] is “inactive”. In addition, the Activity result in the data set on Mus musculus [4] and in the data set with Mus musculus [5] was “Non-Toxic” throughout. The inhibition entry was “Dose-dependent effect” with Mus musculus [6] and “Tde” in data set [17]. For the same compound, the half-life in data set [7] is 42.6 min. Moreover, the Vd in data set [8] is 4.94 L/kg. In addition, the clearance in data set [9] is 87.7 mL/min/kg. Besides, the AUMCt with Rattus norvegicus [10] turned out to be 109.3 hr2.ng/ml. Moreover, the AUMC in the data set with Rattus norvegicus [11] is reported as 149 hr2.ng/ml. Moreover, the bioavailability in data set [12] was 44.7%. In addition, in data set [13], the time of peak concentration (Tmax) was 30 min. The compound also had a Cmax in data set [14] of 540 ng/mL. The apparent clearance CL/F in [15] is 196 mL/min/kg. The same compound displayed a mean residence time (MRT inf) in data set [16] of 135 min.
